Each structure is given as a SMILES string.

In general, inhibition in vivo refers to the percentage by which the read-out fell short of the control. A higher inhibition in vivo goes with a response far below the control.

What all share (format): functional
Test [1] deals with Mus musculus. Description: Time course of protecting effect on PAF-induced death in mice, at the dose of 1 mg/kg after 24 hr. The method in brief: (§1)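 Conscious male ICR-Jcl mice, 5-7 weeks old. Drug dissolved in saline (0.1 mL/10 g) given into the tail vein 8 or 24 h before PAF (50 μg/kg, iv); saline-only controls. Death defined as cessation of respiration. Survival rate recorded 60 min after PAF. 16 mice per compound, 142 controls; χ2 test versus control.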

Test [2] relates to Mus musculus. Description: Time course of protecting effect on PAF-induced death in mice, at the dose of 1 mg/kg after 8 hr. The method in brief:
as §1

Test [3] deals with Rattus norvegicus. The test can be described thus: Compound was evaluated for the percent inhibition of the platelet activating factor (PAF) hypotension, after 120 min of intravenous injection of 0.1 mg/kg in rat. Particulars: 2 h.
Test [4] concerns Rattus norvegicus. Description: Compound was evaluated for the percent inhibition of the platelet activating factor (PAF) hypotension, after 5 min of intravenous injection of 0.1 mg/kg in rat.
In test [5] the test system is Rattus norvegicus. The test can be described thus: Compound was evaluated for the percent inhibition of the platelet activating factor (PAF) hypotension, after 60 min of intravenous injection of 0.1 mg/kg in rat. Particulars: 1 h.
The test system of test [6] is Rattus norvegicus. Description: Compound was evaluated for the percent inhibition of the platelet activating factor (PAF) hypotension, after 5 min of intravenous injection of 1 mg/kg in rat.
In test [7] the test system is Rattus norvegicus. Description: Compound was evaluated for the percent inhibition of the platelet activating factor (PAF) hypotension, after 120 min of intravenous injection of 1 mg/kg in rat. Particulars: 2 h.
In test [8] the test system is Rattus norvegicus. Description: Compound was evaluated for the percent inhibition of the platelet activating factor (PAF) hypotension, after 60 min of intravenous injection of 1 mg/kg in rat. Particulars: 1 h.

Turning to `CCCCCCCCCCCCCCCCCCNC(=O)OCC(COC(=O)N(Cc1csc[n+]1CC)C(C)=O)OC` (stereo not given), the survival at 1 mg/kg turned out to be 25% in test [1] and 75% in test [2]. The inhibition in vivo at 0.1 mg/kg stood at 14% in test [3], 100% in test [4] and 40% in test [5].
With `CCCCCCCCCCCCCCCCCCNC(=O)OCC(COC(=O)N(Cc1scc[n+]1CC)C(C)=O)OC` (stereo not given), the inhibition in vivo at 0.1 mg/kg in test [3] worked out at 0%; in test [4] it was 100%; in test [5] it was 3%.
In the case of `CCCCCCCCCCCCCCCCCCNC(=O)OCC(COC(=O)N(Cc1cccc[n+]1C)C(C)=O)OC` (stereo not given), the inhibition in vivo at 1 mg/kg is 82% in test [6], 33% in test [7] and 39% in test [8].
Turning to `CCCCCCCCCCCCCCCCCCNC(=O)OCC(COC(=O)N(Cc1csc[n+]1C)C(C)=O)OC` (stereo not given), the inhibition in vivo at 1 mg/kg is 92% in test [6], 4% in test [7] and 29% in test [8].
For `CCCCCCCCCCCCCCCCCCNC(=O)OCC(COC(=O)N(Cc1scc[n+]1C)C(C)=O)OC` (stereo not given), the inhibition in vivo at 1 mg/kg in test [6] is 100%; in test [7], 30%; in test [8] it was 100%. The inhibition in vivo at 0.1 mg/kg was determined as 0% in test [3], 43% in test [4] and 6% in test [5].
Take `CCCCCCCCCCCCCCCCCCNC(=O)OCC(COC(=O)N(Cc1cccc[n+]1CCCC)C(C)=O)OC` (stereo not given): the values for the inhibition in vivo at 1 mg/kg in test [6] and in test [8] were 100% and 0%, respectively.
For `CCCCCCCCCCCCCCCCCCNC(=O)OCC(COC(=O)N(Cc1cccc[n+]1CCC)C(C)=O)OC` (stereo not given), the inhibition in vivo at 0.1 mg/kg in test [4] is 45%; in test [5], 0%.
In the case of `CCCCCCCCCCCCCCCCCCNC(=O)OC[C@H](COC(=O)N(Cc1cccc[n+]1CC)C(C)=O)OC`, the inhibition in vivo at 0.1 mg/kg worked out at 20% in test [3], 100% in test [4] and 36% in test [5].
For `CCCCCCCCCCCCCCCCCCNC(=O)OC[C@@H](COC(=O)N(Cc1cccc[n+]1CC)C(C)=O)OC` the same measures were 17%, 100% and 54%.
Consider `CCCCCCCCCCCCCCCCCCNC(=O)OCC(COC(=O)N(Cc1cccc[n+]1CC)C(C)=O)OC` (stereo not given) [CV-6209], for which the figures for the survival at 1 mg/kg in test [1] and in test [2] were 69% and 100%, respectively. Moreover, the inhibition in vivo at 0.1 mg/kg in test [3] is 34%; in test [4] it was 100%; in test [5], 55%.

Source of the values: ChEMBL document CHEMBL1124649, “Platelet activating factor antagonists: synthesis and structure-activity studies of novel PAF analogues modified in the phosphorylcholine moiety” (J Med Chem, 1989).
